Test results published in ChEMBL document CHEMBL4396874, “Consideration of Binding Kinetics in the Design of Stapled Peptide Mimics of the Disordered Proteins Eukaryotic Translation Initiation Factor 4E-Binding Protein 1 and Eukaryotic Translation Initiation Factor 4G” (J Med Chem, 2019).
pIC50: −log10 of the molar value. Values belong to the compound of their own block, whether it stands above or below them. Calls of active or inactive are those of the source. The calls are words filed in the database; no cut-off is given here. Bridge positions count the residues as written; N and C are the ends. Square brackets hold non-standard residues; d marks the D form. Peptide text beside a SMILES is read from it. S5 = C=CCCC[C@](C)(N)C(=O)O

Assays:
MDA-MB-231 [1] = experiment: Anti-proliferative activity against human MDA-MB-231 cells at 5 to 20 uM after 6 days by CellTiter-Glo assay; type: functional, cell-based
Summary of the method: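 MDA-MB-231 cells (RPMI-1640, 10% FBS, 2 mM glutamine) plated at 2000 cells/well; peptides added at varying concentrations in triplicate for 6 days. Medium then replaced with OptiMEM, cells lysed with CellTiter-Glo reagent, luminescence read within 1 h. Data normalized; triplicate biological replicates.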

[2] = target: T1, Eukaryotic translation initiation factor 4E (Homo sapiens, UniProt P06730); experiment: Binding affinity to N-terminal 10His-tagged m7GDP-bound recombinant human eIF4E expressed in Escherichia coli BL21 (DE3) cells assessed as association constant at 12.5 to 200 nM at 10 to 25 degreeC by surface plasmon resonance analysis
T1 sequence (P06730 whole entry): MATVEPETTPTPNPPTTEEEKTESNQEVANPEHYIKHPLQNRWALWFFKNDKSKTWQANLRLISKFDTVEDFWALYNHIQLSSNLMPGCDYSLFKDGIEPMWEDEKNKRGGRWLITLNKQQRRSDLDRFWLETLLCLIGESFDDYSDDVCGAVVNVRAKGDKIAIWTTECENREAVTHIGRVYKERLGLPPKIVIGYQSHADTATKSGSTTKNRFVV

[3] = target: Eukaryotic translation initiation factor 4E/Eukaryotic translation initiation factor 4E-binding protein 1 (Homo sapiens, UniProt P06730); experiment: Inhibition of Halo-tagged biotinylated human eIF4E expressed in Escherichia coli/Halo-tagged methyltetrazine-labelled human 4E-BP1 expressed in Escherichia coli protein-protein interaction incubated for 1 hr by catalytic enzyme-linked click chemistry assay
Sequence of Eukaryotic translation initiation factor 4E/Eukaryotic translation initiation factor 4E-binding protein 1 (P06730 whole entry): as above
Sequence of Eukaryotic translation initiation factor 4E/Eukaryotic translation initiation factor 4E-binding protein 1 (Q13541 whole entry, further chain): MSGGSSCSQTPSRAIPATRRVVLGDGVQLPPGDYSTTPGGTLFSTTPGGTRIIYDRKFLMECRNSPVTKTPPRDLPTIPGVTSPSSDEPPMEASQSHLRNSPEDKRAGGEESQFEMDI

[4] = target: T1, Eukaryotic translation initiation factor 4E; experiment: Binding affinity to N-terminal 10His-tagged m7GDP-bound recombinant human eIF4E expressed in Escherichia coli BL21 (DE3) cells assessed as binding constant at 25 degreeC in presence of 1000 mM of NaCl by surface plasmon resonance analysis
Summary of the method: (§1)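 Peptides injected at 50 μL/min, 10 concentrations (188 nM to 4.0 μM) in duplicate, random order. Chip stripped with EDTA and reloaded between cycles.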

[5] = target: T1, Eukaryotic translation initiation factor 4E; experiment: Binding affinity to N-terminal 10His-tagged m7GDP-bound recombinant human eIF4E expressed in Escherichia coli BL21 (DE3) cells assessed as dissociation rate constant at 25 degreeC by surface plasmon resonance analysis
[6] = target: T1, Eukaryotic translation initiation factor 4E; experiment: Binding affinity to N-terminal 10His-tagged m7GDP-bound recombinant human eIF4E expressed in Escherichia coli BL21 (DE3) cells assessed as dissociation constant at 10 to 25 degreeC by surface plasmon resonance analysis relative to control; summary of the method: as §1
[7] = target: T1, Eukaryotic translation initiation factor 4E; experiment: Binding affinity to N-terminal 10His-tagged m7GDP-bound recombinant human eIF4E expressed in Escherichia coli BL21 (DE3) cells assessed as binding constant at 25 degreeC by surface plasmon resonance analysis
Summary of the method: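 m7GDP-bound His10-eIF4E captured to ~600 RU on a Ni-activated HisCap chip. EDTA regeneration between cycles. Kd from global 1:1 fit; triplicate experiments.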

[8] = target: T1, Eukaryotic translation initiation factor 4E; experiment: Binding affinity to N-terminal 10His-tagged m7GDP-bound recombinant human eIF4E expressed in Escherichia coli BL21 (DE3) cells assessed as association rate constant at 25 degreeC by surface plasmon resonance analysis
[9] = target: T1, Eukaryotic translation initiation factor 4E; experiment: Binding affinity to N-terminal 10His-tagged m7GDP-bound recombinant human eIF4E expressed in Escherichia coli BL21 (DE3) cells assessed as binding constant at 10 to 25 degreeC by surface plasmon resonance analysis
MDA-MB-231 [10] = experiment: Effect on total eIF4G level in human MDA-MB-231 cells at 5 uM after 6 hrs by Western blot analysis; type: ADME, cell-based; settings: mda-mb-231, 6 h
Summary of the method: (§2)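 MDA-MB-231 cells in 10% FBS treated 6 h with water-dissolved peptides, lysed in RIPA with protease/phosphatase inhibitors, sonicated on ice, protein normalized by BCA, then western blotted (4–12% bis-Tris gel, PVDF, 5% milk block, primary overnight at 4 °C). Triplicate biological replicates.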

MDA-MB-231 [11] = experiment: Effect on total eIF4E level in human MDA-MB-231 cells at 5 uM after 6 hrs by Western blot analysis; type: ADME, cell-based; settings: mda-mb-231, 6 h; summary of the method: as §2
[12] = target: EIF4E/EIF4G1 (Homo sapiens) (UniProt P06730+Q04637); experiment: Inhibition of eIF4E/eIF4G interaction in human MDA-MB-231 cells incubated for 6 hr by m7GDP pull down assay; type: cell-based
MDA-MB-231 [13] = experiment: Effect on total 4E-BP1 level in human MDA-MB-231 cells at 5 uM after 6 hrs by Western blot analysis; type: ADME, cell-based; settings: mda-mb-231, 6 h; summary of the method: as §2
MDA-MB-231 [14] = experiment: Induction of cell lysis in human MDA-MB-231 cells assessed as LDH leakage at 15 uM after 24 hrs by LDH cytotoxicity assay; settings: mda-mb-231, 24 h
[15] = target: Eukaryotic translation initiation factor 4E/Eukaryotic translation initiation factor 4E-binding protein 1 (Homo sapiens) (UniProt P06730+Q13541); experiment: Inhibition of eIF4E/4E-BP1 interaction in human MDA-MB-231 cells incubated for 6 hr by m7GDP pull down assay; type: cell-based
Sequence of Eukaryotic translation initiation factor 4E/Eukaryotic translation initiation factor 4E-binding protein 1 (Homo sapiens) (P06730 2-217 limits assumed): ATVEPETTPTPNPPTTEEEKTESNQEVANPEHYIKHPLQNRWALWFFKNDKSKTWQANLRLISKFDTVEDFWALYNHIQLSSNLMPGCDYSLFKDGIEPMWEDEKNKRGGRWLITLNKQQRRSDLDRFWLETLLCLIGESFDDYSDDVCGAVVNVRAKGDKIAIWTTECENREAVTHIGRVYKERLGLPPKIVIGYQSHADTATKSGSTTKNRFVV
Sequence of Eukaryotic translation initiation factor 4E/Eukaryotic translation initiation factor 4E-binding protein 1 (Homo sapiens) (Q13541 2-118 partner limits assumed): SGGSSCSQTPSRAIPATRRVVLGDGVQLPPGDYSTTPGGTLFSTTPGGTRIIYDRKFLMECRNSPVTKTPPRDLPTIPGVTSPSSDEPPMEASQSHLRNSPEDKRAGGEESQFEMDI

[16] = target: T1, Eukaryotic translation initiation factor 4E
[17] = target: T1, Eukaryotic translation initiation factor 4E; experiment: Binding affinity to N-terminal 10His-tagged m7GDP-bound recombinant human eIF4E expressed in Escherichia coli BL21 (DE3) cells assessed as dissociation constant at 25 degreeC in presence 225 to 1000 mM of NaCl by surface plasmon resonance analysis

Compound: CC[C@H](C)[C@H](NC(=O)[C@H](CCCNC(=N)N)NC(=O)[C@@H](NC(=O)CNC(C)=O)[C@@H](C)O)C(=O)N[C@H](C(=O)N[C@@H](Cc1ccc(O)cc1)C(=O)N[C@@H](CC(=O)O)C(=O)N[C@@H](CCCNC(=N)N)C(=O)N[C@@]1(C)CCC/C=C\CCC[C@@](C)(C(=O)N[C@@H](CS)C(=O)N[C@@H](CCCNC(=N)N)C(=O)N[C@@H](CC(N)=O)C(N)=O)NC(=O)[C@H](C)NC(=O)[C@H](C)NC(=O)[C@H](Cc2ccccc2)NC1=O)[C@@H](C)CC
- Activity (MDA-MB-231 [1]): inactive

Compound: H-KKRYDRKFLMECRN-NH2
- fold change (FC) [6]: 3.9 to 5.5
- kon [8]: 2 ×10⁶ /M/s

Compound: CC(=O)N[C@@H](CCCCN)C(=O)N[C@@H](CCCCN)C(=O)N[C@@H](CCCNC(=N)N)C(=O)N[C@@H](Cc1ccc(O)cc1)C(=O)N[C@@H](CO)C(=O)N[C@@H](CCCNC(=N)N)C(=O)N[C@@]1(C)CCC/C=C\CCC[C@@](C)(C(=O)N[C@@H](CC(C)C)C(N)=O)NC(=O)[C@H](CC(C)C)NC(=O)[C@H](CC(C)C)NC(=O)[C@H](CCC(N)=O)NC1=O
- Activity (MDA-MB-231 [10]): Non-Toxic
- pIC50 [3]: 7.51 to 7.78
- Activity (MDA-MB-231 [11]): Non-Toxic
- inhibition [12]: Dose-dependent effect
- Activity (MDA-MB-231 [1]): Active
- Activity (MDA-MB-231 [13]): Non-Toxic
- Activity (MDA-MB-231 [14]): Non-Toxic
- inhibition [15]: Dose-dependent effect

Compound: CC[C@H](C)[C@H](NC(=O)[C@@H](NC(=O)[C@@H](N)CCCNC(=N)N)[C@@H](C)CC)C(=O)N[C@@H](Cc1ccc(O)cc1)C(=O)N[C@@H](CC(=O)O)C(=O)N[C@@H](CCCNC(=N)N)C(=O)N[C@@H](CCCCN)C(=O)N[C@@H](Cc1ccccc1)C(=O)N[C@@H](CC(C)C)C(=O)N[C@@H](CCSC)C(=O)N[C@@H](CCC(=O)O)C(=O)N[C@@H](CS)C(=O)N[C@@H](CCCNC(=N)N)C(=O)N[C@@H](CC(N)=O)C(N)=O
- Ka [16]: inactive
- Kd [17]: Not Active
- K [4]: Active
- fold change (FC) [6]: 3.9 to 5.5

Now from value to compound, other results behind:

- Ka [2]: inactive
- pIC50 [3]: 6.20 to 6.42
- K [4]: 14 to 62 nM
- koff [5]: 123 ×10⁻³ /s
- fold change (FC) [6]: 3.9 to 5.5
- K [7]: 62 nM
- kon [8]: 2 ×10⁶ /M/s
- K [9]: Active
Compound: Ac-KKRYSREQLLGL-NH2

- pIC50 [3]: 6.71 to 6.86
Compound: CC(=O)N[C@@H](CCCCN)C(=O)N[C@@H](CCCCN)C(=O)N[C@@H](CCCNC(=N)N)C(=O)N[C@@H](Cc1ccc(O)cc1)C(=O)N[C@@H](CC(=O)O)C(=O)N[C@@H](CCCNC(=N)N)C(=O)N[C@@H](CCC(=O)O)C(=O)N[C@@H](Cc1ccccc1)C(=O)N[C@@H](CC(C)C)C(=O)N[C@@H](CC(C)C)C(=O)NCC(=O)N[C@@H](Cc1ccccc1)C(=O)N[C@@H](CCC(N)=O)C(=O)N[C@@H](Cc1ccccc1)C(N)=O

- pIC50 [3]: 8.17 to 8.51
Compound: CC[C@H](C)[C@H](NC(=O)[C@H](CCCNC(=N)N)NC(=O)[C@@H](NC(=O)CNC(C)=O)[C@@H](C)O)C(=O)N[C@H](C(=O)N[C@@H](Cc1ccc(O)cc1)C(=O)N[C@@H](CC(=O)O)C(=O)N[C@@H](CCCNC(=N)N)C(=O)N[C@@]1(C)CCC/C=C\CCC[C@@](C)(C(=O)N[C@@H](CS)C(=O)N[C@@H](CCCNC(=N)N)C(=O)N[C@@H](CC(N)=O)C(N)=O)NC(=O)[C@H](CCSC)NC(=O)[C@H](CC(C)C)NC(=O)[C@H](Cc2ccccc2)NC1=O)[C@@H](C)CC
- Activity (MDA-MB-231 [10]): Non-Toxic
- Activity (MDA-MB-231 [11]): Non-Toxic
- Activity (MDA-MB-231 [1]): Active
- Activity (MDA-MB-231 [13]): Non-Toxic

- pIC50 [3]: 5.14 to 5.35
Compound: CC(=O)N[C@@H](CCCCN)C(=O)N[C@@H](CCCCN)C(=O)N[C@@H](CCCNC(=N)N)C(=O)N[C@@H](Cc1ccc(O)cc1)C(=O)N[C@@H](CC(=O)O)C(=O)N[C@@H](CCCNC(=N)N)C(=O)N[C@@]1(C)CCC/C=C\CCC[C@@](C)(C(=O)N[C@@H](Cc2ccccc2)C(=O)N[C@@H](CCC(N)=O)C(=O)N[C@@H](Cc2ccccc2)C(N)=O)NC(=O)[C@H](CC(C)C)NC(=O)[C@H](CC(C)C)NC(=O)[C@H](Cc2ccccc2)NC1=O (Ac-KKRYDR[S5]FLL[S5]FQF-NH2; staple (Z) 7-11)
